Measured values taken from ChEMBL document CHEMBL1649355, “Synthesis and biological evaluation of novel 2,4-disubstituted-1,3-thiazoles as anti-Candida spp. agents” (2011).
≈ marks a conversion by molar mass, not a printed value.

Key:
Candida tropicalis [1] = experiment: Antifungal activity against Candida tropicalis after 24 hrs by broth microdilution method
Candida albicans [2] = experiment: Antifungal activity against Candida albicans after 24 hrs by broth microdilution method
[Candida] sake [3] = Antifungal activity against Candida sake after 24 hrs by broth microdilution method; details: Fermentozyma sake
Pichia kudriavzevii [4] = experiment: Antifungal activity against Candida krusei after 24 hrs by broth microdilution method
Nakaseomyces glabratus [5] = experiment: Antifungal activity against Candida glabrata after 24 hrs
Pichia kudriavzevii [6] = experiment: Antifungal activity against Candida krusei after 24 hrs by MTT assay; type: functional
In short: (§1)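 Broth microdilution in Sabouraud dextrose broth per NCCLS guidance, tested against clinical Candida isolates (20 strains across species). Compounds dissolved in DMSO and serially diluted to final concentrations of 0.125–256. Inoculum 10³/mL. Each plate carried fungus-only and medium-only controls. Incubated 24 h at 37 °C. MIC reported as range per species.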

Nakaseomyces glabratus [7] = experiment: Antifungal activity against Candida glabrata after 24 hrs by MTT assay; type: functional
In short: as §1

Candida albicans [8] = experiment: Antifungal activity against Candida albicans after 24 hrs by MTT assay; type: functional
In short: as §1

[Candida] sake [9] = Antifungal activity against Candida sake after 24 hrs by MTT assay; type: functional; details: Fermentozyma sake
In short: as §1

Candida tropicalis [10] = experiment: Antifungal activity against Candida tropicalis after 24 hrs by MTT assay; type: functional
In short: as §1

Row | Structure (SMILES) | MIC (Candida tropicalis [1]) [µg/mL] | MIC (Candida albicans [2]) [µg/mL] | MIC ([Candida] sake [3]) [µg/mL] | MIC (Pichia kudriavzevii [4]) [µg/mL] | MIC (Nakaseomyces glabratus [5]) [µg/mL] | MIC (Pichia kudriavzevii [6]) [µg/mL] | MIC (Nakaseomyces glabratus [7]) [µg/mL] | MIC (Candida albicans [8]) [µg/mL] | MIC ([Candida] sake [9]) [µg/mL] | MIC (Candida tropicalis [10]) [µg/mL]
1 | Cc1ccc(-c2csc(N/N=C\c3ccco3)n2)cc1 | 64 (≈ 226 µM) | 0.5 (≈ 1.76 µM) | 16 (≈ 56.5 µM) | 32 (≈ 113 µM) | 4 (≈ 14.1 µM) | – | – | – | – | –
2 | COc1ccc(-c2csc(N/N=C\c3ccco3)n2)cc1 | 64 (≈ 214 µM) | 0.5 (≈ 1.67 µM) | 32 (≈ 107 µM) | 16 (≈ 53.4 µM) | 4 (≈ 13.4 µM) | – | – | – | – | –
3 | C/C(=N/Nc1nc(-c2ccc(C)cc2)cs1)c1ccco1 | 64 (≈ 215 µM) | 0.5 (≈ 1.68 µM) | 32 (≈ 108 µM) | 64 (≈ 215 µM) | 4 (≈ 13.5 µM) | – | – | – | – | –
4 | COc1ccc(-c2csc(N/N=C(/C)c3ccco3)n2)cc1 | 128 (≈ 408 µM) | 0.5 (≈ 1.6 µM) | 16 (≈ 51.1 µM) | 16 (≈ 51.1 µM) | 4 (≈ 12.8 µM) | – | – | – | – | –
5 | Cc1ccc(-c2csc(N/N=C\c3cccs3)n2)cc1 | 64 (≈ 214 µM) | 4 (≈ 13.4 µM) | 8 (≈ 26.7 µM) | 16 (≈ 53.4 µM) | 0.5 (≈ 1.67 µM) | – | – | – | – | –
6 | COc1ccc(-c2csc(N/N=C\c3cccs3)n2)cc1 | 128 (≈ 406 µM) | 0.125 (≈ 0.396 µM) | 32 (≈ 101 µM) | 64 (≈ 203 µM) | 0.5 (≈ 1.59 µM) | – | – | – | – | –
7 | C/C(=N/Nc1nc(-c2ccc(C)cc2)cs1)c1cccs1 | 128 (≈ 408 µM) | 0.5 (≈ 1.6 µM) | 32 (≈ 102 µM) | 32 (≈ 102 µM) | 2 (≈ 6.38 µM) | – | – | – | – | –
8 | COc1ccc(-c2csc(N/N=C(/C)c3cccs3)n2)cc1 | 8 (≈ 24.3 µM) | 0.125 (≈ 0.379 µM) | 32 (≈ 97.1 µM) | 64 (≈ 194 µM) | 2 (≈ 6.07 µM) | – | – | – | – | –
9 | C/C(=N/Nc1nc(-c2ccc(C)cc2)cs1)c1ccccn1 | 64 (≈ 208 µM) | 2 (≈ 6.48 µM) | 32 (≈ 104 µM) | 64 (≈ 208 µM) | 4 (≈ 13 µM) | – | – | – | – | –
10 | COc1ccc(-c2csc(N/N=C(/C)c3ccccn3)n2)cc1 | 64 (≈ 197 µM) | 0.5 (≈ 1.54 µM) | 32 (≈ 98.6 µM) | 16 (≈ 49.3 µM) | 8 (≈ 24.7 µM) | – | – | – | – | –
11 | Cc1ccc(-c2csc(N/N=C\c3cccnc3)n2)cc1 | 128 (≈ 435 µM) | 0.125 (≈ 0.425 µM) | 16 (≈ 54.4 µM) | 32 (≈ 109 µM) | 0.5 (≈ 1.7 µM) | – | – | – | – | –
12 | COc1ccc(-c2csc(N/N=C\c3cccnc3)n2)cc1 | 64 (≈ 206 µM) | 4 (≈ 12.9 µM) | 16 (≈ 51.5 µM) | 32 (≈ 103 µM) | 16 (≈ 51.5 µM) | – | – | – | – | –
13 | C/C(=N/Nc1nc(-c2ccc(C)cc2)cs1)c1cccnc1 | 16 (≈ 51.9 µM) | 0.5 (≈ 1.62 µM) | 16 (≈ 51.9 µM) | 64 (≈ 208 µM) | 2 (≈ 6.48 µM) | – | – | – | – | –
14 | COc1ccc(-c2csc(N/N=C(/C)c3cccnc3)n2)cc1 | 128 (≈ 395 µM) | 8 (≈ 24.7 µM) | 32 (≈ 98.6 µM) | 128 (≈ 395 µM) | 8 (≈ 24.7 µM) | – | – | – | – | –
15 | Cc1ccc(-c2csc(N/N=C\c3ccncc3)n2)cc1 | 64 (≈ 217 µM) | 0.5 (≈ 1.7 µM) | 32 (≈ 109 µM) | 128 (≈ 435 µM) | 4 (≈ 13.6 µM) | – | – | – | – | –
16 | COc1ccc(-c2csc(N/N=C\c3ccncc3)n2)cc1 | 16 (≈ 51.5 µM) | 0.125 (≈ 0.403 µM) | 32 (≈ 103 µM) | 16 (≈ 51.5 µM) | 0.5 (≈ 1.61 µM) | – | – | – | – | –
17 | C/C(=N/Nc1nc(-c2ccc(C)cc2)cs1)c1ccncc1 | 32 (≈ 104 µM) | 0.5 (≈ 1.62 µM) | 32 (≈ 104 µM) | 32 (≈ 104 µM) | 4 (≈ 13 µM) | – | – | – | – | –
18 | COc1ccc(-c2csc(N/N=C(/C)c3ccncc3)n2)cc1 | 32 (≈ 98.6 µM) | 0.5 (≈ 1.54 µM) | 16 (≈ 49.3 µM) | 128 (≈ 395 µM) | 4 (≈ 12.3 µM) | – | – | – | – | –
19 | Cc1ccc(-c2csc(N/N=C\c3cccc4ccccc34)n2)cc1 | 16 (≈ 46.6 µM) | 2 (≈ 5.82 µM) | 32 (≈ 93.2 µM) | 16 (≈ 46.6 µM) | 16 (≈ 46.6 µM) | – | – | – | – | –
20 | COc1ccc(-c2csc(N/N=C\c3cccc4ccccc34)n2)cc1 | 64 (≈ 178 µM) | 4 (≈ 11.1 µM) | 16 (≈ 44.5 µM) | 32 (≈ 89 µM) | 2 (≈ 5.56 µM) | – | – | – | – | –
21 | C/C(=N/Nc1nc(-c2ccc(C)cc2)cs1)c1ccc2ccccc2c1 | 4 (≈ 11.2 µM) | 2 (≈ 5.59 µM) | 16 (≈ 44.8 µM) | 32 (≈ 89.5 µM) | 0.5 (≈ 1.4 µM) | – | – | – | – | –
22 | COc1ccc(-c2csc(N/N=C(/C)c3ccc4ccccc4c3)n2)cc1 | 64 (≈ 171 µM) | 2 (≈ 5.36 µM) | 16 (≈ 42.8 µM) | 256 (≈ 685 µM) | 2 (≈ 5.36 µM) | – | – | – | – | –
23 | Cc1ccc(-c2csc(N/N=C\c3ccc4c(c3)OCO4)n2)cc1 | 16 (≈ 47.4 µM) | 0.125 (≈ 0.37 µM) | 8 (≈ 23.7 µM) | 64 (≈ 190 µM) | 4 (≈ 11.9 µM) | – | – | – | – | –
24 | COc1ccc(-c2csc(N/N=C\c3ccc4c(c3)OCO4)n2)cc1 | 64 (≈ 181 µM) | 0.5 (≈ 1.41 µM) | 8 (≈ 22.6 µM) | 64 (≈ 181 µM) | 4 (≈ 11.3 µM) | – | – | – | – | –
25 | Cc1ccc(-c2csc(N/N=C\c3c[nH]c4ccccc34)n2)cc1 | 64 (≈ 193 µM) | 0.125 (≈ 0.376 µM) | 32 (≈ 96.3 µM) | 32 (≈ 96.3 µM) | 4 (≈ 12 µM) | – | – | – | – | –
26 | COc1ccc(-c2csc(N/N=C\c3c[nH]c4ccccc34)n2)cc1 | 64 (≈ 184 µM) | 32 (≈ 91.8 µM) | 8 (≈ 23 µM) | 64 (≈ 184 µM) | 0.5 (≈ 1.44 µM) | – | – | – | – | –
27 | C/C(=N/Nc1nc(-c2ccc(C)cc2)cs1)c1cc2ccccc2oc1=O | – | – | – | – | – | 128 (≈ 341 µM) | 0.5 (≈ 1.33 µM) | 0.125 (≈ 0.333 µM) | 32 (≈ 85.2 µM) | 128 (≈ 341 µM)
28 | COc1ccc(-c2csc(N/N=C(/C)c3cc4ccccc4oc3=O)n2)cc1 | 2 (≈ 5.11 µM) | 2 (≈ 5.11 µM) | 32 (≈ 81.7 µM) | 32 (≈ 81.7 µM) | 2 (≈ 5.11 µM) | – | – | – | – | –
29 | Clc1ccccc1C(c1ccccc1)(c1ccccc1)n1ccnc1 [CLOTRIMAZOLE] | – | 2 (≈ 5.8 µM) | 16 (≈ 46.4 µM) | – | 2 (≈ 5.8 µM) | – | – | – | – | –
30 | OC(Cn1cncn1)(Cn1cncn1)c1ccc(F)cc1F [FLUCONAZOLE] | 4 (≈ 13.1 µM) | 4 (≈ 13.1 µM) | 32 (≈ 104 µM) | 8 (≈ 26.1 µM) | 4 (≈ 13.1 µM) | – | – | – | – | –
